Rows were chosen to be rich in hits. Some 1.8% of all compounds tested hit in one or more screens of this group.
M4 PAM: positive allosteric modulators of human muscarinic M4 receptor. activation, % at 3 µM. 0.4% of 360,000 active. AID 624126. CHO-K1 hM4/Gqi5, Fluo-8 calcium fluorescence, ACh EC20; 0% = ACh EC20, 100% = maximal ACh;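 active = activation above its plate's cutoff, the mean activation of sample wells plus 3 SD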
M5 ag: agonists of human muscarinic M5 receptor (CHRM5); 0.19% of 360,000 active; AID 624037; CHO-K1 hM5 cells, Fluo-8 calcium fluorescence; 0% DMSO wells, 100% maximal acetylcholine response; activation, % at 3 µM;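 active = activation above the run's mean over test compounds plus 3 SD, cut at about 23% in these data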;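 also: signal is peak over basal fluorescence ratio across the kinetic read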
Target sequence (P08912 whole entry, looked up): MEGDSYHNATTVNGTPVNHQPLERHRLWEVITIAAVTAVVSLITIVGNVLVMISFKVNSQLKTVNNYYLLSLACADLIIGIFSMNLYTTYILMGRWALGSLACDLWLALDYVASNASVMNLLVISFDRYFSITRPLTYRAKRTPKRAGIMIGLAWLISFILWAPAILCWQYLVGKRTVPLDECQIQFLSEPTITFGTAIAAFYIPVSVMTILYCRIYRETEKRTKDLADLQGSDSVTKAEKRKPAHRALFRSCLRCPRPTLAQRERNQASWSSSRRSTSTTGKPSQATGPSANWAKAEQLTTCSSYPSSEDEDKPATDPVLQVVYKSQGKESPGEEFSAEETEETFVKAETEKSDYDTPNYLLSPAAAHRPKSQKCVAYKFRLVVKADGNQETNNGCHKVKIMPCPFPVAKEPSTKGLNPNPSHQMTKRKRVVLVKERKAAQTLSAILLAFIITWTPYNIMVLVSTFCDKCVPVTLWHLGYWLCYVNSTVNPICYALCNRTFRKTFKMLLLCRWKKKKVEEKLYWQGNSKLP
M5 PAM: potentiates acetylcholine response at human M5 receptor | CHO-K1 hM5, Fluo-8 calcium, ACh EC20 PAM; 0% = ACh EC20, 100% = ACh EC100 | 0.3% of 360,000 active | activation, % at 3 µM | P08912;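 active = activation above the run cutoff, the mean activation of all test compounds plus 3 SD, cut at about 18% in these data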
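Assay system – human M5 receptor in CHO-K1 cells · Read-out – % activation, ACh-normalized · Technique – Fluo-8 calcium fluorescence · Dosing – single-point, 3 µM nominal · Incubation – Fluo-8 loading 80 min at 37 °C plus 30 min room temperature · Repeats – singlicate, one well per test compound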
M4 ag: agonists of human muscarinic M4 receptor (CHRM4); CHO-K1 hM4/Gqi5, Fluo-8 calcium fluorescence; vehicle 0%, full acetylcholine response 100%; activation, % at 3 µM; 0.14% of 360,000 active; P08173;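 active = activation above the run mean over all test wells plus 3 SD, cut at about 32% in these data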;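 also: peak over basal fluorescence ratio per well then scaled between controls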
M4 antag: blocks acetylcholine activation of human M4 receptor; 0.73% of 360,000 active; inhibition, % at 3 µM; P08173; CHO-hM4 cells, ACh EC80, Fluo-8 calcium fluorescence; AID 624125;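 active = inhibition above its plate's cutoff, the mean inhibition of sample wells plus 3 SD, cut at about 27% in these data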
CHRM5 antagonist: blocks acetylcholine activation of human M5 receptor; P08912; CHO-hM5 cells, Fluo-8 calcium fluorescence, ACh EC80; inhibition, % at 3 µM; 0.59% of 360,000 active;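 active = inhibition above a per-plate cutoff, the mean of that plate's test compounds plus 3 SD, cut at about 27% in these data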
Each line names hits and unclear results; the compound was inactive in the other large screens.

Cc1c(Cl)ccc2sc(N3CCN(C(=O)C4=COCCO4)CC3)nc12	none
CC1(c2ccc(OC(F)F)cc2)NC(=O)N(CC(=O)Nc2ccc(F)cc2)C1=O (stereo not given)	M5 ag 24, M4 ag 32
CCc1ccc(N=Nc2ccc(O)c3[nH]cnc23)cc1	M5 ag 29.7, M4 ag 47.6, M4 antag 28.2, CHRM5 antagonist 46.4
COc1cccc2cc(CC(=O)c3ccccc3)c(=O)oc12	none
CCNc1sc(C(=O)c2cccs2)c(N)c1-c1nc2ccccc2s1	M4 antag 38.0
COc1cc(OC)c(/C=N/NC(=O)COc2cccc3cccnc23)c(OC)c1	none
CCOC(=O)C1(Cc2ccc(Cl)cc2)CCN(C(C)Cc2ccc(O)c(OC)c2)CC1 (stereo not given)	CHRM5 antagonist 30
CCN(Cc1ccncc1)C(=S)Nc1ccccc1	none
O=C(NC1CCN(Cc2ccccc2)CC1)C1COc2ccccc2O1 (stereo not given)	CHRM5 antagonist 63.9
CN(CC(=O)Nc1ccccc1C(=O)Nc1ccccc1)C1CCCCC1	none
COc1cc(NC(C)CCCN)c2ncccc2c1Oc1ccccc1 (stereo not given)	M5 PAM 25
CC(=O)N1N=C(c2ccc(Cl)cc2)OC1c1ccc(C(C)C)cc1 (stereo not given)	M5 PAM 33
CCCCCc1ccc(OCCCC[n+]2ccccc2)c(CCCCC)c1	none
CCCOc1ccc(C(=O)NNC(=S)NC(=O)c2ccco2)cc1	M5 ag 60, M4 ag 126, CHRM5 antagonist 31
O=C(c1ccccc1)c1c2c(cc3sc4ccccc4[n+]13)-c1cccc3cccc-2c13	M4 ag 33, M4 antag 59
CC1=C(C)/C(=N\OS(=O)(=O)c2ccccc2)C=CC1=O	M4 antag 67, CHRM5 antagonist 30
Cc1ccccc1CSc1nc2c(c(=O)[nH]1)CCC2	M4 PAM 37
CCOCCc1nnc(NC(=O)CS(=O)(=O)c2ccc(C)cc2)s1	none
CCOC(=O)C(=NCCOC)NNc1cc(Cl)ccc1Cl	none
O=C(C1CCCN(S(=O)(=O)c2ccccc2[N+](=O)[O-])C1)N1CCCC1 (stereo not given)	none
C=CCn1c(CNC(=O)c2ccccc2F)nnc1SCC(=O)NC(C)c1ccccc1 (stereo not given)	none
CC(=O)Nc1ccc(CN2CCN(C3CCCCC3)C(CCO)C2)cc1 (stereo not given)	none
COc1ccc(C(=O)c2sc(Nc3ccccc3)c(C(=O)Nc3ccc(OC)c(OC)c3)c2N)cc1	none
CC(C)(C)S(=O)(=O)c1cnc(N2CCCCC2)nc1N	none
Cc1ccccc1NC(=O)CSc1nnnn1C	none
CCN(CC)CCNC(=O)c1ccc(NC(=O)c2ccc(Cl)c(S(=O)(=O)N3CCCCCC3)c2)cc1	M4 antag 69.8, CHRM5 antagonist 79.2
CN(Cc1nc2ccccc2n1C)S(=O)(=O)c1ccc(Cl)cc1	M4 PAM 25.0
Cc1ccc(/C(O)=C2/C(=O)C(=O)N(c3ccccn3)C2c2cccc([N+](=O)[O-])c2)cc1 (stereo not given)	none
COc1ccc(-c2cc(C(F)(F)F)nc(S(=O)(=O)CCCC(=O)Nc3cccc(O)c3)n2)cc1OC	CHRM5 antagonist 27
CN1/C(=C\C(=O)COC(=O)c2ccco2)C(C)(C)c2ccccc21	none
Cc1ccc(NC(=O)COC(=O)CN2CCSC2=O)cc1Cl	none
COc1cc(C(=O)OCC(=O)Nc2ccc3c(c2)OC(F)(F)O3)ccc1OCc1c(C)noc1C	M5 PAM 32.5
CN(C)S(=O)(=O)N1CCc2ccc(NC(=O)C3CCCO3)cc2C1 (stereo not given)	M4 PAM 20
CC(=O)NCCC(=O)Nc1nc(-c2c[nH]c3ccccc23)cs1	M4 PAM 16
COc1cccc(CN2CC(C(=O)NCCOc3ccccc3)CCC2=O)c1 (stereo not given)	CHRM5 antagonist 29
COc1ccc(NC2=NCC(=O)N2Cc2cccs2)cc1	M5 PAM 20.7
COc1ccc(OC)c(/C=C2/Sc3ccccc3C2=O)c1	M5 ag 63.0, CHRM5 antagonist 42.6
Cc1cc2nc(C3CCCCC3)c(Cc3ccccc3)n2c(C)c1Br	none
CC(C)(C)c1ccc(/C=N/NC(=S)NCc2ccccc2)cc1	M4 PAM 25
N#C/C(=N/Nc1ccccc1[N+](=O)[O-])C(N)=S	CHRM5 antagonist 29
Clc1cccc(-c2nc3ccc(Cl)cn3c2Cc2ccsc2)c1	none
O=C(COc1ccc([N+](=O)[O-])cc1)NNC(=O)Nc1cccc(F)c1	CHRM5 antagonist 29.2
Cc1c(C(=O)Nc2cccc(F)c2)cnn1-c1ccccc1	none
CC(=O)Nc1ccc(NC(=O)CSc2ncc(C(=O)Nc3ccc(F)cc3)c(=O)n2C)cc1	M4 PAM 18
Cn1c(=O)[nH]c(=O)c2c1nc(SCC(=O)O)n2CCOc1ccccc1	M4 antag 54
CCN(CC)CCN(Cc1cc2cccc(C)c2[nH]c1=O)C(=S)Nc1ccccc1	M5 ag 62.8, CHRM5 antagonist 58.0
CC(=O)[C@@]1(O)CC[C@H]2[C@@H]3C[C@H](C)C4=CC(=O)CC[C@]4(C)[C@H]3CC[C@@]21C	M4 antag 32.8
Cc1ccc([C@H]2C[C@@H](O)[C@H](n3cc(-c4ccc(F)cc4)nn3)CN2C(=O)C2CCCCC2)cc1	none
COc1ccc(C(c2nnnn2C(C)(C)C)N2CCN(C(=O)c3ccco3)CC2)cc1 (stereo not given)	none
Cc1cc(C)n2nc(SCC(=O)N3CCCC3)nc2n1	M5 PAM 24.4
S=C1NCC(c2ccccc2)S1 (stereo not given)	M5 PAM 18
O=C1CC(N2CCN(C/C=C/c3ccccc3)CC2)C(=O)N1CCc1ccccc1 (stereo not given)	none
CN1CCC2(CC1)N=C(c1ccc(F)cc1)C(=S)N2C(=O)c1ccc(C(C)(C)C)cc1	CHRM5 antagonist 32.6
CC(Sc1nc(N)cc(=O)[nH]1)C(=O)N1CCOCC1 (stereo not given)	none
Cc1ccc(SCc2[nH]nc3c2C2(C(=O)Nc4ccc([N+](=O)[O-])cc42)C(C#N)=C(N)O3)cc1 (stereo not given)	M4 PAM 51, M5 PAM 25
COCCNC(=O)C1(C)CCCN(Cc2cc(-c3ccccc3)on2)C1 (stereo not given)	none
CCCCS(=O)(=O)/C=C\C1C2C=CC(C2)C1S(=O)(=O)CCCC (stereo not given)	none
